Bioassay records (PubChem)
MC4R antag cAMP – human MC4R antagonism in cAMP assay | 0.48% of 360,000 active | MC4R-expressing cells, MTII-stimulated cAMP, LANCE TR-FRET | inhibition, % at 6.5 µM;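 active = inhibition above its plate's cutoff, the mean of tested wells on that plate plus 3 SD, cut at about 29% in these data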
Target sequence (P32245 whole entry, looked up): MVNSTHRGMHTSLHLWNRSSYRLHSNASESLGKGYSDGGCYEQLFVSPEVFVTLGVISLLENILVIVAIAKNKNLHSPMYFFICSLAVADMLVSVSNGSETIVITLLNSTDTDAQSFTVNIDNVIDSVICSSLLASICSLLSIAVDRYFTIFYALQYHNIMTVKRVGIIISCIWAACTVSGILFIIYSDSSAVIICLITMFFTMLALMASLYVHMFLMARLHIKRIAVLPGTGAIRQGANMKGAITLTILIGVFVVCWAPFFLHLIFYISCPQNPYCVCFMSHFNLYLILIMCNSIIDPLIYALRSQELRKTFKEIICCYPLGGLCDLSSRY
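Material: U2OS-MC4R stable cell line | Reagent: Melanotan II challenge after compound preincubation | Doses: One concentration, 6.5 µM nominal | Incubation: 30-min compound preincubation, 1-h Melanotan II challenge, 1-h detection, room temperature | Signal: TR-FRET cAMP assay | Replicates: One well per compound, no replicates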
Myeloid diff MLP – myeloid differentiation induction; ER-HoxA9 myeloid progenitors, lysozyme-GFP differentiation, flow cytometry; calls only at 10 µM; 1% of 360,000 active; AID 624256;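 active = normalized GFP-positive differentiation at or above the plate's own cutoff, the solvent-only control mean plus 3 SD; inconclusive = no clear call, values can overlap the other calls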;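 note: cells exposed to compound for four days before flow analysis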
Exocytosis inh – lytic granule exocytosis inhibition; TALL-104 LAMP-1 surface exposure, flow cytometry; cells stimulated with thapsigargin and PMA; inhibition, % at 10 µM; 0.66% of 360,000 active;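 active = inhibition above about 55%, limit read from the data; inconclusive = no clear call, values can overlap the other calls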
MC4R ag barr – agonists of human melanocortin 4 receptor (MC4R) beta-arrestin; P32245; U2OS MC4R beta-arrestin complementation, luminescence; percent of melanotan II response, DMSO zero; activation, % at 8.9 µM; 0.98% of 360,000 active; AID 540308;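 active = activation above a per-plate cutoff, the mean activation of sample wells on that plate plus 3 SD, cut at about 8% in these data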
EBI2 block – antagonists of human EBI2 receptor | P32249 | EBI2 beta-arrestin recruitment, luminescence, 7a,25-OHC stimulated | inhibition, % at 5 µM | 0.81% of 360,000 active; in the data active = inhibition above about 38%;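 note: enzyme fragment complementation signal reports receptor beta-arrestin coupling in cells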
Target sequence (P32249 whole entry, looked up, the tested form may be a part): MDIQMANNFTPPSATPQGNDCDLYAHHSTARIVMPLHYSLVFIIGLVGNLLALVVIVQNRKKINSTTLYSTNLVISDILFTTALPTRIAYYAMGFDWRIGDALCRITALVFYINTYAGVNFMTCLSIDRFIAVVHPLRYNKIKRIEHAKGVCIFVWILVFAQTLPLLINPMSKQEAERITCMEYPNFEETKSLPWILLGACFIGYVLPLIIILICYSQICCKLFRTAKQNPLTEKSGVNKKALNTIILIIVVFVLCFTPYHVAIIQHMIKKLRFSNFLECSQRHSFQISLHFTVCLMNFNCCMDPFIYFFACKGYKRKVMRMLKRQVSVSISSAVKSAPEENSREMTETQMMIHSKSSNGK
U2OS cAMP counter – U2OS forskolin cAMP inhibition counter-screen | shares compounds with MC4R antag cAMP | parental U2OS, LANCE TR-FRET | inhibition, % at 6.5 µM | 26% of 1,600 active;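 active = mean inhibition over triplicates above the low-control well mean plus 3 SD, set per campaign, cut at about 13% in these data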;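 note: signal is single emission at 671 nm which falls as cellular cAMP rises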
MC4R antag conf – human MC4R cAMP antagonism confirmation; MC4R-expressing cells, MTII-stimulated cAMP, TR-FRET; 27% of 1,600 active; inhibition, % at 6.5 µM; AID 602195; shares compounds with MC4R antag cAMP; in the data active = inhibition above about 29%
Each line names hits and unclear results; the compound was inactive in the other large screens (follow-up assays come after a bar, where shown). Hits are enriched below; roughly 3.7% of the tested compounds scored in any of these assays.

COc1cccc(NC(=O)CN(C)C(=O)c2cc(-c3ccc(F)cc3)nc3ccccc23)c1	none
Cc1cc(C)cc(N(C(=O)c2ccccn2)C(C(=O)NC2CCCCC2)c2ccncc2)c1 (centres undefined)	Exocytosis inh inconclusive
O=C(NCCN1CCOCC1)c1cc2sccc2n1Cc1ccc(F)cc1	none
O=C(O)C(Cc1c[nH]c2ccccc12)NS(=O)(=O)c1cccc(Cl)c1Cl (centres undefined)	MC4R antag cAMP 28.8 | U2OS cAMP counter inactive | MC4R antag conf inactive
Cc1ccc(-n2cccc2/C=C2\C(=N)N3N=C(C(C)C)SC3=NC2=O)cc1	MC4R antag cAMP 72.8 | U2OS cAMP counter inactive | MC4R antag conf inactive
N#Cc1c(N2CCSCC2)nsc1-c1ccccc1Cl	MC4R antag cAMP 29.2 | U2OS cAMP counter 24.2 | MC4R antag conf 47.4
CC(C)(C)OC(=O)NCc1ccc(NC(=O)c2nc[nH]c2C(=O)N[C@@H](Cc2ccccc2)C(=O)OC(C)(C)C)cc1	none
COc1ccc(OC)c(S(=O)(=O)Nc2cc(C)on2)c1	none (no result: Myeloid diff MLP)
O=C(c1cc(-c2cccs2)nn1-c1ccccc1)N1CCN(S(=O)(=O)c2ccccc2)CC1	MC4R antag cAMP 29 | U2OS cAMP counter inactive | MC4R antag conf inactive
O=C(NCC(=O)N1CCN(S(=O)(=O)/C=C/c2ccccc2)CC1)c1ccc(Cl)cc1	MC4R antag cAMP 31 | U2OS cAMP counter inactive | MC4R antag conf inactive
Cc1ccc2cccc(OC(=O)c3c(F)cccc3Cl)c2n1	none (no result: MC4R antag cAMP, MC4R ag barr)
CNc1nc(N/N=C/c2cc([N+](=O)[O-])ccc2F)nc(Nc2ccccc2)n1	MC4R antag cAMP 47 | U2OS cAMP counter 19 | MC4R antag conf 62
O=C(O)c1cnn(-c2nc(-c3ccc(Br)cc3)cs2)c1C(F)(F)F	MC4R antag cAMP 32 | U2OS cAMP counter inactive | MC4R antag conf inactive
O=S(=O)(/C(=C/c1ccc(C(F)(F)F)cc1)c1nc2ccccc2[nH]1)c1ccccc1	MC4R antag cAMP 34.9, Myeloid diff MLP inconclusive | U2OS cAMP counter 13.2 | MC4R antag conf 48.0
CCCCCCCCCCCCCCCCn1cc[n+](CC(C)=O)c1	MC4R antag cAMP 28.7, MC4R ag barr 15.8 (no result: Myeloid diff MLP) | U2OS cAMP counter inactive | MC4R antag conf 32.5
Cc1cc(C)n(-c2nc3ccccc3nc2N2CCC(C)CC2)n1	none
CC(=O)Nc1ccc(S(=O)(=O)N[C@@H](C)C(=O)OCC(=O)c2ccc(Br)s2)cc1	MC4R antag cAMP 34 | U2OS cAMP counter 33 | MC4R antag conf 55
O=C(COC(=O)CCC(=O)c1cccs1)Nc1ccccc1[N+](=O)[O-]	none
COc1ccc(/C=C2\SC(=O)N(CC(=O)NC3CCS(=O)(=O)C3)C2=O)cc1 (centres undefined)	Myeloid diff MLP inconclusive
COC(=O)COc1ccc(NC(=O)Cn2nc(-c3ccccc3)c3ccccc3c2=O)cc1	MC4R antag cAMP 29.1 | U2OS cAMP counter 18.7 | MC4R antag conf 37.8
CCOC(=O)c1c(NC(=O)C2c3ccccc3Oc3ccccc32)sc(C(N)=O)c1C	MC4R antag cAMP 32 | U2OS cAMP counter inactive | MC4R antag conf inactive
O=C(Nc1cc(C(F)(F)F)ccc1N1CCOCC1)c1c(F)c(F)c(F)c(F)c1F	MC4R antag cAMP 29.5 | U2OS cAMP counter 15.7 | MC4R antag conf 45.8
Cc1cccc(N2CC(C(=O)Nc3ccc(S(=O)(=O)N4CCOCC4)cc3)CC2=O)c1 (centres undefined)	MC4R antag cAMP 30.4 | U2OS cAMP counter inactive | MC4R antag conf inactive
CN1CCC(Oc2ccccc2Sc2ccc(C(F)(F)F)cc2)CC1	MC4R antag cAMP 33 | U2OS cAMP counter inactive | MC4R antag conf 31
CCCCn1c(N)c(N(CC(C)C)C(=O)C2CCN(S(=O)(=O)c3ccc(C)cc3)CC2)c(=O)[nH]c1=O	none
CN1CCN(C(=O)c2cc(S(=O)(=O)Nc3ccccc3F)c(Cl)cc2Cl)CC1	MC4R antag cAMP 34.8 | U2OS cAMP counter inactive | MC4R antag conf inactive
COc1cccc(CNC(=O)[C@@H]2CCCN2C(=O)[C@H]2CCCCN2C(=O)c2ccccc2)c1	none (no result: MC4R antag cAMP, MC4R ag barr)
COc1cc(CC(=O)N(CC(C)C)C2CCS(=O)(=O)C2)cc(OC)c1OC (centres undefined)	none
CC(=O)Nc1ccc(OCC(O)Cn2c(CO)nc3ccccc32)cc1 (centres undefined)	MC4R antag cAMP 32 | U2OS cAMP counter inactive | MC4R antag conf inactive
CC(C)COc1ccc(C(=O)Nc2cc(S(=O)(=O)N3CCOCC3)ccc2N2CCCC2)cc1	none
Clc1cc(-c2ccccc2)nc(-c2ccccc2)n1	MC4R antag cAMP 30 | U2OS cAMP counter 17 | MC4R antag conf 29
O=C(Cc1ccccc1[N+](=O)[O-])Nc1ccc(S(=O)(=O)N2CCCC2)cc1	none
Cc1ccc(NC(=O)CCSc2nnc(-c3ccco3)o2)cc1	none
O=C(/C=C/c1ccc(S(=O)(=O)NCc2ccco2)cc1)N1CCN(c2ccccc2)CC1	MC4R antag cAMP 30.6 | U2OS cAMP counter inactive | MC4R antag conf inactive
CCN(C[C@H]1N[C@@](CC)(C(=O)OC)[C@H]2C(=O)N(Cc3ccccc3)C(=O)[C@@H]12)C(=O)c1ccc(C(C)(C)C)cc1	MC4R antag cAMP 41.3 | U2OS cAMP counter inactive | MC4R antag conf inactive
CCOC(=O)C1(C)CCCN(C(=O)c2ccc(OC)cc2OC)C1 (centres undefined)	none
Cc1cccc(C(=O)NC2=NCCS2)c1	MC4R antag cAMP 33.3 | U2OS cAMP counter inactive | MC4R antag conf inactive
Cc1ccc(S(=O)(=O)N2CCC[C@H]2C(=O)OCc2cc(=O)oc3cc(C)ccc23)cc1	none
COc1ccccc1N1CCN(C(=O)C(=O)c2c[nH]c3ccccc23)CC1	none
COc1cccc(CNC(=O)COC(=O)CCS(=O)(=O)c2ccc(C)cc2)c1	MC4R antag cAMP 30.1 | U2OS cAMP counter inactive | MC4R antag conf inactive
O=C(Cc1ccccc1)NCC(=O)N1CCN(c2ccccc2)CC1	none
N#Cc1c(-c2ccc(Br)cc2)cc(-c2cccnc2)nc1N	none
Cc1c(NC(=S)NC(=O)c2ccc(-c3ccc(Cl)cc3)o2)cccc1C(=O)O	none
C=CCn1c(C)cc(/C([O-])=C(/C(=S)Nc2ccc(OC(F)F)cc2)[n+]2ccc(N(C)C)cc2)c1C	MC4R antag cAMP 29 | U2OS cAMP counter inactive | MC4R antag conf inactive
Cc1[nH]n(-c2ccccc2)c(=O)c1C=NC1CCCCCC1	MC4R antag cAMP 33.5 | U2OS cAMP counter inactive | MC4R antag conf inactive
O=C(NCCOc1ccccc1F)c1cc([N+](=O)[O-])ccc1N1CCOCC1	Myeloid diff MLP inconclusive
COc1cc(/C=N/Nc2nc(Nc3ccc(C)cc3)nc(-n3nc(C)cc3C)n2)cc(OC)c1OC	MC4R antag cAMP 29 | U2OS cAMP counter inactive | MC4R antag conf 30
Cc1ccnc(NC(=O)c2cnc(Cl)c(Cl)c2)c1	MC4R antag cAMP 32.3 | U2OS cAMP counter 17.7 | MC4R antag conf inactive
O=[N+]([O-])c1cccc(CN2CCCCCC2)c1	none
O=C1OCCC1Sc1nnnn1-c1ccc(Cl)cc1 (centres undefined)	MC4R antag cAMP 38 | U2OS cAMP counter 22 | MC4R antag conf 39
